From ChEMBL document CHEMBL4689842, “EUbOPEN Chemogenomics Library wave 1” (2021)
Where “and” joins values, the source holds several entries; their conditions need not be identical. Equal values may be shown once.

Test system: Fibroblast
Assay: Multiplex assay against human fibroblast
Type: toxicity, cell-based
Outline: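 Hoechst33342, BioTracker Green Microtubule Cytoskeleton Dye, MitoTracker Red and Annexin V Alexa Fluor 680 were added to live cells at seeding, and imaging on a CQ1 microscope at 37°C and 5% CO2 followed compound addition. Gating by CellPathfinder machine learning separated cells into Hoechst high-intensity objects or normal cells, then normal cells into healthy, pyknosed or fragmented nuclei, then pyknosed cells into mitotic or apoptotic. Per cents of healthy-nucleus cells are reported for the tubulin, mitochondrial-mass and membrane-permeability phenotypes.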

[1] = 12 h, 1 µM, compound concentration 1 uM, replicate 1
[2] = 12 h, 1 µM, compound concentration 1 uM, replicate 2
[3] = 12 h, 10 µM, compound concentration 10 uM, replicate 1
[4] = 12 h, 10 µM, compound concentration 10 uM, replicate 2
[5] = 24 h, 1 µM, compound concentration 1 uM, replicate 1
[6] = 24 h, 1 µM, compound concentration 1 uM, replicate 2
[7] = 24 h, 10 µM, compound concentration 10 uM, replicate 1
[8] = 24 h, 10 µM, compound concentration 10 uM, replicate 2
[9] = 48 h, 10 µM, compound concentration 10 uM, replicate 1
[10] = 48 h, 10 µM, compound concentration 10 uM, replicate 2
[11] = 48 h, 1 µM, compound concentration 1 uM, replicate 1
[12] = 48 h, 1 µM, compound concentration 1 uM, replicate 2

Compound: COc1cc(N2CCC(N(C)C)CC2)ccc1Nc1ncc(Cl)c(Nc2ccccc2P(C)(C)=O)n1
- Population Apoptotic (%) [1]: 64%
- Population Fragmented Nuclei (%) [1]: 26%
- Population Healthy Nuclei (%) [1]: 56%
- Population Hoechst High Intensity Objects (%) [1]: 14%
- Population Membrane Permeable-Phenotype (%) [1]: 8%
- Population Mitochondria Different-Phenotype (%) [1]: 6%
- Population Mitotic Cells (%) [1]: 35%
- Population Normal (%) [1]: 85%
- Population Pyknosed Nuclei (%) [1]: 16%
- Population Tubulin-Different-Phenotype (%) [1]: 6%
- Total Cell Count [1]: 202
- Population Apoptotic (%) [2]: 42%
- Population Fragmented Nuclei (%) [2]: 52%
- Population Healthy Nuclei (%) [2]: 31%
- Population Hoechst High Intensity Objects (%) [2]: 24%
- Population Membrane Permeable-Phenotype (%) [2]: 14%
- Population Mitochondria Different-Phenotype (%) [2]: 7%
- Population Mitotic Cells (%) [2]: 57%
- Population Normal (%) [2]: 75%
- Population Pyknosed Nuclei (%) [2]: 15%
- Population Tubulin-Different-Phenotype (%) [2]: 21%
- Total Cell Count [2]: 58
- Population Apoptotic (%) [3]: 73% and 69%
- Population Fragmented Nuclei (%) [3]: 27% and 24%
- Population Healthy Nuclei (%) [3]: 45% and 57%
- Population Hoechst High Intensity Objects (%) [3]: 13%
- Population Mitochondria Different-Phenotype (%) [3]: 7% and 6%
- Population Mitotic Cells (%) [3]: 26% and 30%
- Population Normal (%) [3]: 86%
- Population Pyknosed Nuclei (%) [3]: 27% and 17%
- Total Cell Count [3]: 98 and 215
- Population Apoptotic (%) [4]: 37% and 88%
- Population Fragmented Nuclei (%) [4]: 45% and 26%
- Population Healthy Nuclei (%) [4]: 32%
- Population Hoechst High Intensity Objects (%) [4]: 39% and 16%
- Population Membrane Permeable-Phenotype (%) [4]: 8% and 15%
- Population Normal (%) [4]: 60% and 83%
- Population Pyknosed Nuclei (%) [4]: 21% and 40%
- Population Tubulin-Different-Phenotype (%) [4]: 41% and 90%
- Total Cell Count [4]: 61 and 73
- Population Apoptotic (%) [5]: 96%
- Population Fragmented Nuclei (%) [5]: 18%
- Population Healthy Nuclei (%) [5]: 65%
- Population Hoechst High Intensity Objects (%) [5]: 14%
- Population Membrane Permeable-Phenotype (%) [5]: 6%
- Population Mitotic Cells (%) [5]: 3%
- Population Normal (%) [5]: 85%
- Population Pyknosed Nuclei (%) [5]: 16%
- Population Tubulin-Different-Phenotype (%) [5]: 4%
- Total Cell Count [5]: 204
- Population Apoptotic (%) [6]: 57%
- Population Fragmented Nuclei (%) [6]: 43%
- Population Healthy Nuclei (%) [6]: 38%
- Population Hoechst High Intensity Objects (%) [6]: 32%
- Population Membrane Permeable-Phenotype (%) [6]: 0%
- Population Mitochondria Different-Phenotype (%) [6]: 6%
- Population Mitotic Cells (%) [6]: 42%
- Population Normal (%) [6]: 67%
- Population Pyknosed Nuclei (%) [6]: 17%
- Population Tubulin-Different-Phenotype (%) [6]: 13%
- Total Cell Count [6]: 58
- Population Apoptotic (%) [7]: 68% and 88%
- Population Fragmented Nuclei (%) [7]: 29% and 31%
- Population Healthy Nuclei (%) [7]: 50% and 54%
- Population Hoechst High Intensity Objects (%) [7]: 13%
- Population Mitochondria Different-Phenotype (%) [7]: 14% and 9%
- Population Mitotic Cells (%) [7]: 31% and 11%
- Population Normal (%) [7]: 86%
- Population Pyknosed Nuclei (%) [7]: 19% and 14%
- Total Cell Count [7]: 94 and 210
- Population Apoptotic (%) [8]: 66% and 92%
- Population Fragmented Nuclei (%) [8]: 47% and 26%
- Population Healthy Nuclei (%) [8]: 35% and 15%
- Population Hoechst High Intensity Objects (%) [8]: 39% and 38%
- Population Normal (%) [8]: 60% and 61%
- Population Tubulin-Different-Phenotype (%) [8]: 41% and 100%
- Total Cell Count [8]: 56 and 75
- Population Apoptotic (%) [9]: 87%
- Population Fragmented Nuclei (%) [9]: 47%
- Population Healthy Nuclei (%) [9]: 41%
- Population Hoechst High Intensity Objects (%) [9]: 22%
- Population Membrane Permeable-Phenotype (%) [9]: 20%
- Population Mitochondria Different-Phenotype (%) [9]: 23%
- Population Mitotic Cells (%) [9]: 12%
- Population Normal (%) [9]: 77%
- Population Pyknosed Nuclei (%) [9]: 10%
- Population Tubulin-Different-Phenotype (%) [9]: 70%
- Total Cell Count [9]: 94
- Population Apoptotic (%) [10]: 66%
- Population Fragmented Nuclei (%) [10]: 34%
- Population Healthy Nuclei (%) [10]: 61%
- Population Hoechst High Intensity Objects (%) [10]: 16%
- Population Membrane Permeable-Phenotype (%) [10]: 22%
- Population Mitochondria Different-Phenotype (%) [10]: 9%
- Population Mitotic Cells (%) [10]: 33%
- Population Normal (%) [10]: 83%
- Population Pyknosed Nuclei (%) [10]: 4%
- Population Tubulin-Different-Phenotype (%) [10]: 56%
- Total Cell Count [10]: 86

Compound: Cl.Cl.Nc1ncnc2c1c(-c1cccc(OCc3ccccc3)c1)cn2[C@H]1C[C@@H](CN2CCC2)C1
- Population Apoptotic (%) [1]: 70%
- Population Fragmented Nuclei (%) [1]: 31%
- Population Healthy Nuclei (%) [1]: 48%
- Population Hoechst High Intensity Objects (%) [1]: 22%
- Population Membrane Permeable-Phenotype (%) [1]: 21%
- Population Mitochondria Different-Phenotype (%) [1]: 9%
- Population Mitotic Cells (%) [1]: 29%
- Population Normal (%) [1]: 77%
- Population Pyknosed Nuclei (%) [1]: 20%
- Population Tubulin-Different-Phenotype (%) [1]: 53%
- Total Cell Count [1]: 109
- Population Apoptotic (%) [2]: 29%
- Population Fragmented Nuclei (%) [2]: 11%
- Population Healthy Nuclei (%) [2]: 67%
- Population Hoechst High Intensity Objects (%) [2]: 6%
- Population Membrane Permeable-Phenotype (%) [2]: 3%
- Population Mitochondria Different-Phenotype (%) [2]: 71%
- Population Mitotic Cells (%) [2]: 70%
- Population Normal (%) [2]: 93%
- Population Tubulin-Different-Phenotype (%) [2]: 52%
- Total Cell Count [2]: 55
- Population Apoptotic (%) [3]: 60%
- Population Fragmented Nuclei (%) [3]: 24%
- Population Healthy Nuclei (%) [3]: 39%
- Population Hoechst High Intensity Objects (%) [3]: 38%
- Population Membrane Permeable-Phenotype (%) [3]: 9%
- Population Mitochondria Different-Phenotype (%) [3]: 50%
- Population Mitotic Cells (%) [3]: 40%
- Population Normal (%) [3]: 61%
- Population Pyknosed Nuclei (%) [3]: 36%
- Population Tubulin-Different-Phenotype (%) [3]: 77%
- Total Cell Count [3]: 222
- Population Apoptotic (%) [4]: 85%
- Population Fragmented Nuclei (%) [4]: 22%
- Population Healthy Nuclei (%) [4]: 47%
- Population Hoechst High Intensity Objects (%) [4]: 8%
- Population Membrane Permeable-Phenotype (%) [4]: 77%
- Population Mitochondria Different-Phenotype (%) [4]: 97%
- Population Mitotic Cells (%) [4]: 14%
- Population Normal (%) [4]: 91%
- Population Pyknosed Nuclei (%) [4]: 29%
- Population Tubulin-Different-Phenotype (%) [4]: 97%
- Total Cell Count [4]: 90
- Population Apoptotic (%) [5]: 53%
- Population Fragmented Nuclei (%) [5]: 29%
- Population Healthy Nuclei (%) [5]: 57%
- Population Hoechst High Intensity Objects (%) [5]: 26%
- Population Membrane Permeable-Phenotype (%) [5]: 18%
- Population Mitochondria Different-Phenotype (%) [5]: 3%
- Population Mitotic Cells (%) [5]: 46%
- Population Normal (%) [5]: 73%
- Population Pyknosed Nuclei (%) [5]: 12%
- Population Tubulin-Different-Phenotype (%) [5]: 53%
- Total Cell Count [5]: 141
- Population Apoptotic (%) [6]: 28%
- Population Fragmented Nuclei (%) [6]: 13%
- Population Healthy Nuclei (%) [6]: 64%
- Population Hoechst High Intensity Objects (%) [6]: 6%
- Population Membrane Permeable-Phenotype (%) [6]: 4%
- Population Mitochondria Different-Phenotype (%) [6]: 68%
- Population Mitotic Cells (%) [6]: 71%
- Population Normal (%) [6]: 93%
- Population Pyknosed Nuclei (%) [6]: 21%
- Population Tubulin-Different-Phenotype (%) [6]: 39%
- Total Cell Count [6]: 50
- Population Apoptotic (%) [7]: 84%
- Population Fragmented Nuclei (%) [7]: 18%
- Population Healthy Nuclei (%) [7]: 40%
- Population Hoechst High Intensity Objects (%) [7]: 48%
- Population Membrane Permeable-Phenotype (%) [7]: 5%
- Population Mitochondria Different-Phenotype (%) [7]: 59%
- Population Mitotic Cells (%) [7]: 15%
- Population Normal (%) [7]: 51%
- Population Pyknosed Nuclei (%) [7]: 41%
- Population Tubulin-Different-Phenotype (%) [7]: 67%
- Total Cell Count [7]: 178
- Population Apoptotic (%) [8]: 92%
- Population Fragmented Nuclei (%) [8]: 21%
- Population Healthy Nuclei (%) [8]: 35%
- Population Hoechst High Intensity Objects (%) [8]: 9%
- Population Membrane Permeable-Phenotype (%) [8]: 93%
- Population Mitochondria Different-Phenotype (%) [8]: 96%
- Population Mitotic Cells (%) [8]: 7%
- Population Normal (%) [8]: 90%
- Population Pyknosed Nuclei (%) [8]: 42%
- Population Tubulin-Different-Phenotype (%) [8]: 96%
- Total Cell Count [8]: 104
- Population Apoptotic (%) [11]: 83%
- Population Fragmented Nuclei (%) [11]: 36%
- Population Healthy Nuclei (%) [11]: 56%
- Population Hoechst High Intensity Objects (%) [11]: 28%
- Population Membrane Permeable-Phenotype (%) [11]: 12%
- Population Mitotic Cells (%) [11]: 16%
- Population Normal (%) [11]: 71%
- Population Pyknosed Nuclei (%) [11]: 6%
- Population Tubulin-Different-Phenotype (%) [11]: 33%
- Total Cell Count [11]: 132
- Population Apoptotic (%) [12]: 50%
- Population Fragmented Nuclei (%) [12]: 32%
- Population Healthy Nuclei (%) [12]: 65%
- Population Hoechst High Intensity Objects (%) [12]: 22%
- Population Membrane Permeable-Phenotype (%) [12]: 9%
- Population Mitochondria Different-Phenotype (%) [12]: 5%
- Population Mitotic Cells (%) [12]: 50%
- Population Normal (%) [12]: 77%
- Population Pyknosed Nuclei (%) [12]: 1%
- Population Tubulin-Different-Phenotype (%) [12]: 54%
- Total Cell Count [12]: 145
- Population Apoptotic (%) [9]: 94%
- Population Fragmented Nuclei (%) [9]: 34%
- Population Healthy Nuclei (%) [9]: 25%
- Population Hoechst High Intensity Objects (%) [9]: 32%
- Population Membrane Permeable-Phenotype (%) [9]: 0%
- Population Mitochondria Different-Phenotype (%) [9]: 79%
- Population Mitotic Cells (%) [9]: 5%
- Population Normal (%) [9]: 67%
- Population Pyknosed Nuclei (%) [9]: 40%
- Population Tubulin-Different-Phenotype (%) [9]: 79%
- Total Cell Count [9]: 139
- Population Apoptotic (%) [10]: 81%
- Population Fragmented Nuclei (%) [10]: 14%
- Population Healthy Nuclei (%) [10]: 34%
- Population Hoechst High Intensity Objects (%) [10]: 47%
- Population Membrane Permeable-Phenotype (%) [10]: 9%
- Population Mitochondria Different-Phenotype (%) [10]: 68%
- Population Mitotic Cells (%) [10]: 18%
- Population Normal (%) [10]: 52%
- Population Pyknosed Nuclei (%) [10]: 51%
- Population Tubulin-Different-Phenotype (%) [10]: 63%
- Total Cell Count [10]: 122
